# Data from ChEMBL document CHEMBL1152665, “1,3,4-Oxadiazole-2(3H)-thione and its analogues: a new class of non-competitive nucleotide pyrophosphatases/phosphodiesterases 1 inhibitors” (Bioorg Med Chem, 2009).
# Assays:
# [1] = biological target: T1, Ectonucleotide pyrophosphatase/phosphodiesterase family member 1 (Homo sapiens, UniProt P22413); assay: Inhibition of human recombinant NPP1 assessed as release of p-nitrophenol by microtitre plate spectrophotometry
# T1 sequence (P22413 whole entry): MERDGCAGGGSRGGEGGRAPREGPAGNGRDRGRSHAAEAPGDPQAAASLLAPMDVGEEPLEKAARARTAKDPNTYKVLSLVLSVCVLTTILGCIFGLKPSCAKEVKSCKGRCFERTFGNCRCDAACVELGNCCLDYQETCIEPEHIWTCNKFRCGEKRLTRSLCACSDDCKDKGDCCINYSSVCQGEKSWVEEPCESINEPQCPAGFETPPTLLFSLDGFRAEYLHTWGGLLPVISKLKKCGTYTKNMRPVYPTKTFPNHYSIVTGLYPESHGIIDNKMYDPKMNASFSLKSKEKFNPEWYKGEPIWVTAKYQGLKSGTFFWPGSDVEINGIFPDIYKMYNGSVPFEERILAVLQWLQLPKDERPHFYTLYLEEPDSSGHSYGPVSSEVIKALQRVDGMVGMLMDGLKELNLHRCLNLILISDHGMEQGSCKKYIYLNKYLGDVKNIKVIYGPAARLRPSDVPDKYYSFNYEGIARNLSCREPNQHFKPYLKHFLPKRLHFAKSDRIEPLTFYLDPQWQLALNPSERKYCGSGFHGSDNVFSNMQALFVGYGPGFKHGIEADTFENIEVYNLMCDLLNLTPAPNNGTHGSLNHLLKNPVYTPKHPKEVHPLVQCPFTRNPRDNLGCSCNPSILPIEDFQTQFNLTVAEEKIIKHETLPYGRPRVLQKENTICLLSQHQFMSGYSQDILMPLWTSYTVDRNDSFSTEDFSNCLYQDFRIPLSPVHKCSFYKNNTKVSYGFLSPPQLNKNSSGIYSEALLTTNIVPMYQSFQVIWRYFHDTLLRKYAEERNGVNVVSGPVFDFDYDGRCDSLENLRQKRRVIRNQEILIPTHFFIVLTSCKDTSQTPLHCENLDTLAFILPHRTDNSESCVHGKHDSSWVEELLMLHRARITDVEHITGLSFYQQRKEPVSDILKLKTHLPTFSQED
# Outline: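 Soluble catalytic extracellular domain of human NPP1. Substrate p-nitrophenyl phenyl phosphonate in 20 mM Tris–HCl pH 8.0, 0.5 M NaCl, 1 mM CaCl2. p-Nitrophenol release read at 405 nm, 37 °C, microtitre plate. Triplicates; IC50 given with SEM of 3–5 experiments.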
# [2] = Cytotoxicity against human neutrophils assessed as cell viability up to 200 ug/mL after 30 mins by WST1 assay; type: cell-based, Neutrophil
# Outline: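 Neutrophils isolated from heparinized venous blood of healthy volunteers (Ficoll sedimentation, ammonium chloride 0.83% RBC lysis), 1 × 10^7 cells/mL, exposed to compounds at 200–12.5 µg/mL (five concentrations) for 30 min. Then WST-1 0.25 mM, 3 h at 37 °C with shaking, absorbance 450 nm. Mean of five replicates; % viability relative to untreated control.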
# [3] = Noncompetitive inhibition of snake venom NPP1 by Dixon plot analysis; design: species or system Naja naja
# [4] = Inhibition of snake venom NPP1 assessed as release of p-nitrophenol after 30 mins by microtitre plate spectrophotometry; design: species or system Naja naja
# Outline: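 Substrate: 0.33 mM bis-(p-nitrophenyl) phosphate. p-Nitrophenol release read at 410 nm, 37 °C, after 30 min incubation. Initial rates taken as OD/min change, run in triplicate. Cysteine and EDTA served as positive controls.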
# [5] = biological target: T1, Ectonucleotide pyrophosphatase/phosphodiesterase family member 1; assay: Noncompetitive inhibition of human recombinant NPP1 by Dixon plot analysis
# Outline: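 Same human NPP1 assay at fixed inhibitor concentrations. Dixon plots run at p-nitrophenyl phenyl phosphonate 0.4, 0.6, 0.8 and 1.0 mM, and Lineweaver–Burk plots from initial velocities. Secondary replots were slope versus 1/[S], and 1/Vmaxapp or slope versus inhibitor. Ki is the mean of five values from these plots; points are means of three experiments.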
SMILES,IC50 [1] [µM],viability at 0.5 h [2] [%],Ki [3] [µM],IC50 ([4]; read-out: IC50) [µM],Ki [5] [µM],IC50 [4]
CC(C)(C)[Si](C)(C)Oc1ccc(-c2n[nH]c(=S)s2)cc1,> 1000,> 90,100,66.5,,
Oc1cccc(-c2n[nH]c(=S)o2)c1,,,1050,1000,,
Oc1ccc(-c2n[nH]c(=S)s2)cc1,900,,350,390,850,
CCCCCCCCn1nc(-c2ccc(OCc3ccccc3)cc2)oc1=S,,,,> 1000,,
CCCn1nc(-c2ccc(O)cc2)sc1=S,,,,,,Not Active
S=c1[nH]nc(C(c2ccccc2)c2ccccc2)s1,,,,> 1000,,
Oc1ccc(-c2nn(Cc3ccccc3)c(=S)s2)cc1,,,,,,Not Active
S=c1[nH]nc(Cc2n[nH]c(=S)o2)o1,> 1000,,500,850,,
S=c1[nH]nc(CCCc2n[nH]c(=S)o2)o1,467,,450,429,150,
CC(C)(C)[Si](C)(C)Oc1ccc(-c2n[nH]c(=S)o2)cc1,368,> 90,375,383,360,
S=c1[nH]nc(-c2ccncc2)o1,,,,> 1000,,
CCCOc1ccc(-c2nn(CC)c(=S)s2)cc1,,,,,,Not Active
S=c1sc(-c2ccc(OCc3ccccc3)cc2)nn1Cc1ccccc1,,,,,,Not Active
S=c1[nH]nc(-c2ccncc2)s1,998,,525,660,,
S=c1[nH]nc(Cc2n[nH]c(=S)s2)s1,,> 90,1050,839,,
S=c1[nH]nc(-c2ccc(OCc3ccccc3)cc2)o1,628,,1400,900,850,
S=c1[nH]nc(-c2cccc(OCc3ccccc3)c2)o1,494,,,> 1000,360,
Oc1ccc(-c2n[nH]c(=S)o2)cc1,,,1150,960,,
